Changes are numbered by the printed parent chain.
How the values were obtained:
Conditions in all cases: stereoisomer not certain
OR1G1 (Homo sapiens) = target: T1, OR1G1 (Homo sapiens) (UniProt P47890)
T1 sequence (whole entry): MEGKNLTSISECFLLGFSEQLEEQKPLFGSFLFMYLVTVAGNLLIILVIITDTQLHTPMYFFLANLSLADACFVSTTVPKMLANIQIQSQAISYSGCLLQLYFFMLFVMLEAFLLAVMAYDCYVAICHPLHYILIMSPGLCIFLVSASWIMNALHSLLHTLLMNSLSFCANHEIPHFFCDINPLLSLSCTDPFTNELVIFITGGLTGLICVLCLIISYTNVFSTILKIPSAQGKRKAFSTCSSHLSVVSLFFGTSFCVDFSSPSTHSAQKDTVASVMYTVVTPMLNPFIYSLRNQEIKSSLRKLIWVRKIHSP
Method in brief: (§1)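 Assay methods differ from source to source, frequently being transient luciferase assays in mammalian cell lines. For each receptor–molecule pair, the label responsive (active) applies when the original authors judged the measured signal statistically different from baseline, and non-responsive (inactive) applies otherwise.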

OR1F12P (Homo sapiens) = target: T2, OR1F12P (Homo sapiens) (UniProt Q8NHA8)
T2 sequence (whole entry): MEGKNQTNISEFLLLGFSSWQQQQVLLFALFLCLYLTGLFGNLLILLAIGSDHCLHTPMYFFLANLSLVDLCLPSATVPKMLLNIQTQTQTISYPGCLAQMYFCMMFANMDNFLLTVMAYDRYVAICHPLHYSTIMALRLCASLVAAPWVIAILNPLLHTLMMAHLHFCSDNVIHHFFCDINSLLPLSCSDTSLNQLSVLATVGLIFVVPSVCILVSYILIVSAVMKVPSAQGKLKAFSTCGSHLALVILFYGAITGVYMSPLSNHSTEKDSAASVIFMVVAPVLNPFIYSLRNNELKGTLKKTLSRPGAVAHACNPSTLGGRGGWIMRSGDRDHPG
Method in brief: as §1

OR1F1 = system: T3, OR1F1
T3 sequence (whole entry): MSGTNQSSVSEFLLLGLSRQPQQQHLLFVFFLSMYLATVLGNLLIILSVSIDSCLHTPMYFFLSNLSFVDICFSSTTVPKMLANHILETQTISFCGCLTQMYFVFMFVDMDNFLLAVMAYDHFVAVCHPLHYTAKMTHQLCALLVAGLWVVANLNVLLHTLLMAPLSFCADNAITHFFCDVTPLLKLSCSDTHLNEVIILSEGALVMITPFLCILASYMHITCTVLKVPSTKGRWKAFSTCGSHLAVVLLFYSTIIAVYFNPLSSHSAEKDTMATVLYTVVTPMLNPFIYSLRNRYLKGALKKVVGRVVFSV
Method in brief: as §1

OR1I1 (Homo sapiens) = target: T4, OR1I1 (Homo sapiens) (UniProt O60431)
T4 sequence (whole entry): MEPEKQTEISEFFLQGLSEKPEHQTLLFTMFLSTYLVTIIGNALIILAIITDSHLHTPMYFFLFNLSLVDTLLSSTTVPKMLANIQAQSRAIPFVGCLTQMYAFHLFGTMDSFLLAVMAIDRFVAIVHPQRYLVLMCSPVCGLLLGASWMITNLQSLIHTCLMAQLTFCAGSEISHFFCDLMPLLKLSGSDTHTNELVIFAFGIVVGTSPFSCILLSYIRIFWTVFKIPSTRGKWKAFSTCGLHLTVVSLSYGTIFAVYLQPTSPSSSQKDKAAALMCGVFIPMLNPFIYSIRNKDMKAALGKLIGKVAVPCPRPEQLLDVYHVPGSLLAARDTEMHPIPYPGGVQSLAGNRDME
Method in brief: as §1

OR1J1 (Homo sapiens) = target: T5, OR1J1 (Homo sapiens) (UniProt Q8NGS3)
T5 sequence (whole entry): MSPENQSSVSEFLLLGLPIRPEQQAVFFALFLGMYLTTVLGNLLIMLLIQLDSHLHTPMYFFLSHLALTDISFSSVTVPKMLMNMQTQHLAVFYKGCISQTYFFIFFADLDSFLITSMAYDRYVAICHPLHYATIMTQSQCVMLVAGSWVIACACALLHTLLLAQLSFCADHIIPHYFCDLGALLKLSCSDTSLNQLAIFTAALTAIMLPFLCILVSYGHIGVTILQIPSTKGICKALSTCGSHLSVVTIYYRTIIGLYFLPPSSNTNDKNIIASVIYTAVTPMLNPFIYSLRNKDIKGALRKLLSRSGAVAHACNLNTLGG
Method in brief: as §1

OR1J2 (Homo sapiens) = target: T6, OR1J2 (Homo sapiens) (UniProt Q8NGS2)
T6 sequence (whole entry): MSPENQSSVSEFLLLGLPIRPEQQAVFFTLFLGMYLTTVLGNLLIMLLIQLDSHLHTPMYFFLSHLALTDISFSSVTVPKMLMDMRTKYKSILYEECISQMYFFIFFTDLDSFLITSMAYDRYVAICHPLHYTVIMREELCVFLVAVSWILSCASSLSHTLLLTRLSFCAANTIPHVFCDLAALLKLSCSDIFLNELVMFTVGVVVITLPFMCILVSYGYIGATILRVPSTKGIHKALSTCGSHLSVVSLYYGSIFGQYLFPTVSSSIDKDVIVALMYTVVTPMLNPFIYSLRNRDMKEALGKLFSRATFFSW
Method in brief: as §1

OR1J4 (Homo sapiens) = target: T7, OR1J4 (Homo sapiens) (UniProt Q8NGS1)
T7 sequence (whole entry): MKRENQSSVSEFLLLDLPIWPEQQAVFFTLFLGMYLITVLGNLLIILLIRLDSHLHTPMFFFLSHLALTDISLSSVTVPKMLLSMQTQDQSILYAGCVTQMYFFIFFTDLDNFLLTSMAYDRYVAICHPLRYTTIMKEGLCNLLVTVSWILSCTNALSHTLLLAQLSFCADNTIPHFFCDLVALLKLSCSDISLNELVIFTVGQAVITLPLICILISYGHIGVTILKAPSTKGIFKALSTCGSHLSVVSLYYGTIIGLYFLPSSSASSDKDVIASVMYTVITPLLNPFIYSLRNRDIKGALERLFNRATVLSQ
Method in brief: as §1

OR1K1 (Homo sapiens) = target: T8, OR1K1 (Homo sapiens) (UniProt Q8NGR3)
T8 sequence (whole entry): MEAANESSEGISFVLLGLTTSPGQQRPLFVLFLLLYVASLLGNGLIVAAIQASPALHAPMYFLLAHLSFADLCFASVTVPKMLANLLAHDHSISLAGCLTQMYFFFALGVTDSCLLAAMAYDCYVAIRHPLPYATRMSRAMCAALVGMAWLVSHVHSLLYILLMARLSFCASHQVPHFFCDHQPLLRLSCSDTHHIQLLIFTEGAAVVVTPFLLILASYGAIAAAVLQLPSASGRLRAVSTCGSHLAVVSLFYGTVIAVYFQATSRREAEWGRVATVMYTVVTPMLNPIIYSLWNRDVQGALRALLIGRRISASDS
Method in brief: as §1

OR1L1 = system: T9, OR1L1
T9 sequence (whole entry): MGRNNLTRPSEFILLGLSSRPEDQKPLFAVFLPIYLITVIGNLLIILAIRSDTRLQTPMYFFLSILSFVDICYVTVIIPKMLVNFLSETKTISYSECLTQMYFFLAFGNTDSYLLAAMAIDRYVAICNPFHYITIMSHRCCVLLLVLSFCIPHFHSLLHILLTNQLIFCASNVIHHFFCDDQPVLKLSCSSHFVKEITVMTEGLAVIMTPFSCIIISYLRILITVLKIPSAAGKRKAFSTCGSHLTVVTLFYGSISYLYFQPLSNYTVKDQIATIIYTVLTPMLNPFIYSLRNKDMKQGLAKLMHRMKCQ
Method in brief: as §1

OR1L3 (Homo sapiens) = target: T10, OR1L3 (Homo sapiens) (UniProt Q8NH93)
T10 sequence (whole entry): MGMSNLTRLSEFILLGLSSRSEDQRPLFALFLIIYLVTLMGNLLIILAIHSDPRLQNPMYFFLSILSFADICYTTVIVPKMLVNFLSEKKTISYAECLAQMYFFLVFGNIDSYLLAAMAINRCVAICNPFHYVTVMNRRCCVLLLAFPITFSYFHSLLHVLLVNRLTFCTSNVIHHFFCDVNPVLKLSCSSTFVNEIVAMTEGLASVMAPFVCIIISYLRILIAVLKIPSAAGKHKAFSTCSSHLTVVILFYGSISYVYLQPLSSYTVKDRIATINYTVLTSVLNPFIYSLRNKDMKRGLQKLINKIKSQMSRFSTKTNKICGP
Method in brief: as §1

OR1L4 (Homo sapiens) = target: T11, OR1L4 (Homo sapiens) (UniProt Q8NGR5)
T11 sequence (whole entry): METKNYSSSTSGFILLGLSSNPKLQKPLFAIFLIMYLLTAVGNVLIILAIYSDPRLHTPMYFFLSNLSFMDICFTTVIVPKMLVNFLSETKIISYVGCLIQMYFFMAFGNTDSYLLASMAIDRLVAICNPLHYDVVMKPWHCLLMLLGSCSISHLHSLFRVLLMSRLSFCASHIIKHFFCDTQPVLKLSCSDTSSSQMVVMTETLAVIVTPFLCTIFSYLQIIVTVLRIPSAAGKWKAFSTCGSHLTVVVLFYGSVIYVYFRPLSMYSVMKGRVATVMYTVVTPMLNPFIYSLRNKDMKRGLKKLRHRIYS
Method in brief: as §1

OR1L4 = system: T12, OR1L4
T12 sequence (whole entry): T11 sequence (whole entry) with G234R
Method in brief: as §1

OR1L6 = system: T13, OR1L6
T13 sequence (whole entry): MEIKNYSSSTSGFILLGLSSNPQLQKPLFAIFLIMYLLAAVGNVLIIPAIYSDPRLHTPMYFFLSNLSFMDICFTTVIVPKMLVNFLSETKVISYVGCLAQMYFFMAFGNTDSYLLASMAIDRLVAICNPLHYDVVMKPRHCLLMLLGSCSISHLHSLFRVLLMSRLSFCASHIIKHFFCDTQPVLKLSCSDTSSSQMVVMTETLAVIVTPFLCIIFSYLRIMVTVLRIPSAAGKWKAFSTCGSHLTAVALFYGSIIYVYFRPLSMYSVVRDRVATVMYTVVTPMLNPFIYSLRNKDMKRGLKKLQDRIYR
Method in brief: as §1

OR1L8 (Homo sapiens) = target: T14, OR1L8 (Homo sapiens) (UniProt Q8NGR8)
T14 sequence (whole entry): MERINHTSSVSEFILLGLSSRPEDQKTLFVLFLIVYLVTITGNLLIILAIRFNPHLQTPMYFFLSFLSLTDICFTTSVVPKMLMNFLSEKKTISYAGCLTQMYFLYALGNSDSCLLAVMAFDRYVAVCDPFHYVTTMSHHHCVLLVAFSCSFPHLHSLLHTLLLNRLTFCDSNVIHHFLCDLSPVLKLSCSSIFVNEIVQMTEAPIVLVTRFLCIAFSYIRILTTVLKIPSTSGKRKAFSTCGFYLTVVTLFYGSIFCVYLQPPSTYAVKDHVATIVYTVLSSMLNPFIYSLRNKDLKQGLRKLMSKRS
Method in brief: as §1

OR1L8 T27P R211P = system: T15, OR1L8 T27P R211P
T15 sequence (whole entry): T14 sequence (whole entry) with T27P, R211P
Method in brief: as §1

OR1M1 (Homo sapiens) = target: T16, OR1M1 (Homo sapiens) (UniProt Q8NGA1)
T16 sequence (whole entry): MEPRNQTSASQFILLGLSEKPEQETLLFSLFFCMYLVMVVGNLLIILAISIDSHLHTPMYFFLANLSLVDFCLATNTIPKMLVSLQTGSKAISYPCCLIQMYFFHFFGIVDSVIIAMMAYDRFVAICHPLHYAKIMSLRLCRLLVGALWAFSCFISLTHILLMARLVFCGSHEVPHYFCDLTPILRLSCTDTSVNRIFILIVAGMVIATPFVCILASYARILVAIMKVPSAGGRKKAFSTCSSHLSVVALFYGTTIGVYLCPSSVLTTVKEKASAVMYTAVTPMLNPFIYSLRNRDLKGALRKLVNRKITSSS
Method in brief: as §1

OR1N1 (Homo sapiens) = target: T17, OR1N1 (Homo sapiens) (UniProt Q8NGS0)
T17 sequence (whole entry): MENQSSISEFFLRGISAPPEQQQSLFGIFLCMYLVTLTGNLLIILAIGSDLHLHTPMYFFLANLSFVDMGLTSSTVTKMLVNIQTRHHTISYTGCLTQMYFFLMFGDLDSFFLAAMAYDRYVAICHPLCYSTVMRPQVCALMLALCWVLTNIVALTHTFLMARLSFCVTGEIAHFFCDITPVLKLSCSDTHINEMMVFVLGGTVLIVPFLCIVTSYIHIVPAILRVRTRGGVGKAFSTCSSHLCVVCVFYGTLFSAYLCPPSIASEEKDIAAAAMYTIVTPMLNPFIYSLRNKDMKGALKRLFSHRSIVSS
Method in brief: as §1

OR1N2 W37R = system: T18, OR1N2 W37R
T18 sequence (whole entry): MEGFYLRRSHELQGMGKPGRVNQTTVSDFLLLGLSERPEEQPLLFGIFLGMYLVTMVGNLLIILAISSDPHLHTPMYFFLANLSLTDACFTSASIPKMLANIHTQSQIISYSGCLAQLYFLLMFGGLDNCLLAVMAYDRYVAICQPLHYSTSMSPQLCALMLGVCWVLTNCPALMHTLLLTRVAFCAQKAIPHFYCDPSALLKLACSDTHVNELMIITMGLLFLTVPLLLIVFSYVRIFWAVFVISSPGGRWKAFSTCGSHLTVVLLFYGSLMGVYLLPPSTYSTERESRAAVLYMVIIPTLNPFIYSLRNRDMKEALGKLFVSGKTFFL
Method in brief: as §1

Measured: odorant receptor agonist call

CCCCCCCCCC(=O)OC
active: OR1G1 (Homo sapiens)

CCCCCCCCCCCC(=O)O
inactive: OR1G1 (Homo sapiens)

CCCC(S)CCOC(C)=O (stereo not given)
inactive: all assays above
